Measurements as given in ChEMBL document CHEMBL1132944, “Poly(N-acryl amino acids): a new class of biologically active polyanions” (2000).

Key:
Type in all cases: functional
[1] = Anti-coagulation activity evaluated as activated partial thromboplastin time (APTT) determined for 25 ug/ml in pooled normal plasma
Summary of the method: (§1)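 Activated partial thromboplastin time was measured in pooled normal human plasma with a commercial liquid silica-activator APTT kit. Polymer was added to the plasma, and clotting time was recorded in seconds. Plasma without polymer served as the control, and heparin was the positive control.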

[2] = Anti-coagulation activity evaluated as activated partial thromboplastin time (APTT) determined for 250 ug/ml in pooled normal plasma; summary of the method: as §1
[3] = Anti-coagulation activity evaluated as activated partial thromboplastin time (APTT) of the non-sulfated compound determined for 25 ug/mL in pooled normal plasma; summary of the method: as §1
[4] = Anti-coagulation activity evaluated as activated partial thromboplastin time (APTT) of the sulfated compound determined for 25 ug/mL in pooled normal plasma; summary of the method: as §1

Compound | APTT [1] [s] | APTT [2] [s] | APTT [3] [s] | APTT [4] [s]
CCC(C)C(=O)NCC(=O)O (stereo not drawn) | 40 |  |  | 
CCC(C)C(=O)N1C[C@H](O)C[C@@H]1C(=O)O (relative stereo) | 35 |  |  | 
CCC(C)C(=O)N[C@H](CCC(=O)[O-])C(=O)[O-].[Na+].[Na+] (stereo partly drawn) | 56 | 75 |  | 
CCC(C)C(=O)N1CC[C@H](OS(=O)(=O)O)C1 (stereo partly drawn) |  |  | 39 | 32
CCC(C)C(=O)N[C@@H](C(=O)[O-])C(C)(C)C.[Na+] (stereo partly drawn) | 36 |  |  | 
CCC(C)C(=O)N[C@H](Cc1ccc(O)cc1)C(=O)[O-].[Na+] (stereo partly drawn) | 32 |  |  | 
CCC(C)C(=O)N1C[C@@H](O)C[C@@H]1C(=O)O (relative stereo) | 37 |  |  | 
CCC(C)C(=O)N1C[C@@H](OS(=O)(=O)O)C[C@@H]1C(=O)O (stereo partly drawn) |  |  | 37 | 100
CCC(C)C(=O)N[C@H](Cc1ccc(OS(=O)(=O)[O-])cc1)C(=O)[O-].[Na+].[Na+] (stereo partly drawn) |  |  | 35 | 45
CCC(C)C(=O)N[C@H](Cc1ccccc1)C(=O)[O-].[Na+] (stereo partly drawn) | 56 | 109 |  | 
CCC(C)C(=O)N[C@H](CC(C)C)C(=O)[O-].[Na+] (stereo partly drawn) | 36 |  |  | 
CCC(C)C(=O)N[C@H](CO)C(=O)O (stereo partly drawn) | 39 |  |  | 
CCC(C)C(=O)N[C@H](COS(=O)(=O)[O-])C(=O)[O-].[Na+].[Na+] (stereo partly drawn) |  |  | 32 | 35
CCC(C)C(=O)N[C@H](CCCCN)C(=O)[O-].[Na+] (stereo partly drawn) | 33 |  |  | 
CCC(C)C(=O)N[C@H](Cc1c[nH]cn1)C(=O)[O-].[Na+] (stereo partly drawn) | 30 |  |  | 
CCC(C)C(=O)N1CCC[C@@H]1C(=O)[O-].[Na+] (stereo partly drawn) | 55 | 109 |  | 
